Compound activity (PubChem BioAssay)
Shown is part of a subset that was picked to be rich in hits.
Diaph act CS – diaphorase activation or chemical reduction counter-screen; 190,000 compounds, 0.005% hits; activation factor at 20 µM; Diaphorase/resazurin coupled assay, resorufin fluorescence, 16 min; stronger effect = higher value; 1 = vehicle wells, 0 = NADH-free wells;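 active = diaphorase activity raised at least twofold by the compound at 20 µM; inactive = activation factor below 2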
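Material: Clostridium kluyveri diaphorase, purified enzyme; Quantity: enzyme 0.07 U/mL final; Medium: HEPES pH 7.4 buffer with MgCl2 and Tween 20; Dosing: single compound dose of 20 µM, 1% DMSO final; Schedule: 16 min reaction at room temperature; Measured by: red resorufin fluorescence at 544/590 nm excitation/emission.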
PfG6PD inh – PfG6PD (Plasmodium falciparum) enzyme inhibition. PfGluPho enzyme, NADPH resazurin-diaphorase fluorescence. inhibition, % at 20 µM. 350,000 compounds, 0.78% hits;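 active = inhibition reaching at least a set limit at 20 µM in the primary screen, cut at about 59% in these data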;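 also: 0% = DMSO wells with substrate and 100% = DMSO wells lacking glucose-6-phosphate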
DTT redox prof – compounds producing H2O2 with reducing agent – biochemical, NIH compound library profiling, artefact control for MLSCN library redox annotation, primary screen. AID 878. activation, % at 10 µM. DTT-dependent redox cycling H2O2, phenol red/HRP absorbance; 100% = 100 µM peroxide control, 0% = buffer. 200,000 compounds, 0.03% hits;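 active = activation of at least 50% relative to the plate's high and low controls in the primary single-dose screen; inactive = activation below 50%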;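 also: compound incubated with DTT at 0.8 mM final as the reducing agent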
Lmaj promast – Leishmania major promastigote growth inhibition; Leishmania major promastigotes, resazurin fluorescence viability; inhibition, % at 10 µM; 200,000 compounds, 9% hits;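 also: promastigotes grown with compound for 44 hours at 28 °C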
Diaphorase inh – diaphorase inhibition or chemical oxidation counter-screen; diaphorase resazurin-to-resorufin fluorescence, NADH, 16 min; bacterial (C. kluyveri) enzyme, not human; inhibition, % at 20 µM; 190,000 compounds, 0.69% hits;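 active = primary screen inhibition at 20 µM above a set limit, cut at about 50% in these data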;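 also: plate controls were DMSO with full reaction for no effect and wells lacking NADH for full effect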
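Test system: Clostridium kluyveri diaphorase enzyme / Quantity: diaphorase at 0.14 U/mL in enzyme working solution / Incubation: 16-min room-temperature incubation before reading / Benchmarks: NADH-free wells as positive control, DMSO-only neutral wells / Signal: resorufin fluorescence 544/590 nm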
G6PDH CS – L. mesenteroides G6PDH inhibition counter-screen. 200,000 compounds, 0.12% hits. AID 1020. Purified L. mesenteroides G6PDH, diaphorase/resazurin coupled fluorescence, 45 min. inhibition, % at 5 µM
Starred values were filed as active, the others as inactive; / = no result given. Rule as the data show it, unless noted: active = inhibition above about 50%; inactive = the rest.

SMILES	Diaph act CS	PfG6PD inh	DTT redox prof	Lmaj promast	Diaphorase inh	G6PDH CS
CCCC(C)C(=O)Nc1nc(C)c(-c2csc(Nc3ccccc3OC)n2)s1 (stereo not drawn)	1	11.1	-4.3	95.5*	-2.1	4.1
CC1(C)c2ssc(=S)c2-c2ccccc2N1C(=O)CSC1=NCCS1	0.9	-0.3	-1.9	4.6	11.3	9.7
CCCCN1C(=O)Cc2c1nc(N)c1c(N)nc(N(CCC)CCC)c(C#N)c21	0.7	5.9	-0.5	3.0	32.0	4.9
Cc1cc(C(C)(C)C)ccc1OCCOCCN1CCCC1	0.8	29.1	-0.4	95.8*	18.3	2.4
Cc1cnc(NC(=O)C(C)N2CCN(C)CC2)s1 (stereo not drawn)	0.9	1.5	-1.9	-6.2	13.3	8.3
COc1ccc(S(=O)(=O)Nc2ccc3c(c2)OCCO3)cc1Cl	0.9	-27.7	1.0	70.8*	10.3	6.6
O=C(c1cccc(NS(=O)(=O)c2ccccc2)c1)N1CCCCC1	/	-18.5	/	/	/	/
COc1cc(CN2CCNC(=O)C2CC(=O)N(C)Cc2cccnc2)cc(OC)c1 (stereo not drawn)	/	0.3	-0.2	-8.4	/	11.1
CCOc1ccc(OCCCCN2CCCC2)cc1	0.9	1.1	0.2	99.3*	10.6	13.7
COC(=O)c1c(NC(=O)CSc2nnc3ccccn23)sc2c1CCC2	1	-6.6	0.1	55.5*	0.0	-0.3
Cc1[nH]c2ccccc2c1C(=O)COC(=O)CCS(=O)(=O)c1ccccc1Cl	1	14.1	0.0	60.2*	0.9	8.6
Fc1ccccc1CSc1nnc(-c2cnccn2)n1Cc1ccco1	1	10.8	2.7	14.4	3.7	9.5
O=S(=O)(c1ccc(F)cc1)c1snnc1-c1ccccc1	0.9	57.7	0.2	81.1*	11.2	8.4
COc1ccccc1N1CCN(c2ccc(-c3ccccc3)nn2)CC1	0.9	6.5	-1.1	64.2*	8.0	-51.1
Cc1ccc(C(=O)c2c(NC(=O)CSc3nnc(N)s3)sc3c2CCCC3)cc1	0.8	-0.5	0.2	75.5*	16.5	-3.8
C(#Cc1ccccc1)C[N+]1(CC#Cc2ccccc2)CCCC1	0.8	1.3	0.0	100.1*	15.8	-0.2
CC(=NNC(=O)CSc1nc2ccccc2o1)c1ccco1	/	21.4	/	/	/	/
CC(C)c1ccc(NC(=O)CN2C(=O)NC3(CCCC3)C2=O)cc1	/	8.4	/	/	/	/
Cn1cc(C(=O)N/N=C/C(Br)=C\c2ccccc2)ccc1=O	0.9	11.2	3.4	80.4*	6.8	3.2
O=C(NNC(=O)C1CCN(c2ncccn2)CC1)c1ccncc1	1	-27.7	1.9	-4.9	-2.1	8.6
O=C(c1ccccc1)N1CCN(CC(O)COCC2CC=CCC2)CC1 (stereo not drawn)	0.9	5.8	1.8	45.4	12.1	4.3
O=C(CNCc1cccs1)Nc1ccc(OC(F)(F)F)cc1	/	-7.3	/	/	/	/
Cc1oc2c(O)c(O)ccc2c(=O)c1-c1cnn(-c2ccccc2)c1	0.3	-12.2	2.5	34.1	70.0*	14.9
O=C1Nc2ccccc2/C1=C/c1cccnc1	1	8.4	-0.1	77.9*	4.1	-1.3
CCOC(=O)N1CCN(CC(O)COC(CC)c2ccccc2)CC1 (stereo not drawn)	0.9	-7.3	-0.8	91.5*	13.0	0.9
SMILES	Diaph act CS	PfG6PD inh	DTT redox prof	Lmaj promast	Diaphorase inh	G6PDH CS
CC(=O)OCn1ncc(N2CCOCC2)c(Br)c1=O	/	14.8	/	/	/	/
COc1ccc(N2C(=O)CC(Sc3nnnn3-c3ccc(F)cc3)C2=O)cc1 (stereo not drawn)	0.8	33.0	-2.2	-2.9	19.0	17.4
CCN1CCCC1CN(Cc1cc2c(C)cc(C)cc2[nH]c1=O)C(=O)NC1CCCCC1 (stereo not drawn)	0.7	-4.8	-0.4	59.4*	25.8	2.7
COc1ccccc1CC(=O)NNS(=O)(=O)c1ccccc1[N+](=O)[O-]	1	-4.3	0.1	-4.9	-2.1	6.4
CCCCNC(=O)OCCNC(=O)NC	0.9	-13.5	1.3	-5.6	11.7	0.7
CCC(CC)C(=O)NCc1ccccc1Cl	0.9	-1.1	-3.2	-4.5	8.5	1.8
Cc1c(C#N)c(NC(=O)CCl)n(Cc2cccs2)c1C	0.9	11.9	-2.2	79.6*	12.3	4.8
O=C(C1CCCO1)N1CCN(S(=O)(=O)c2ccccc2)CC1 (stereo not drawn)	0.9	-19.3	0.7	4.2	8.9	1.0
CCCCN(C(=O)c1ccc(NC2CC2)c([N+](=O)[O-])c1)c1c(N)n(CCCC)c(=O)[nH]c1=O	/	-7.2	/	/	/	/
CCn1nc(C(=O)NNS(=O)(=O)c2ccc(C)cc2)c2ccccc2c1=O	/	-20.8	/	/	/	/
CCOC(=O)N1CCN(C(=O)CSCc2ccccc2)CC1	1	4.1	-0.3	51.4*	3.4	-2.1
O=C(O)c1cc2nc(-c3ccccc3)cc(-c3ccccc3)n2n1	0.4	-2.7	-0.2	3.4	59.3*	23.2
Cc1ccc(SCCNC(=O)c2ccc(C)c(S(=O)(=O)Nc3cccc(C)c3)c2)cc1	0.7	-3.0	1.2	77.5*	30.9	2.8
Cc1cc(N/N=C/c2ccccc2)nc(N2CCOCC2)n1	/	8.5	/	/	/	/
CNC(=S)NC1CC2CCCC(C1)N2Cc1ccc(C)cc1 (stereo not drawn)	1	-11.3	2.0	90.6*	-0.3	8.3
COc1ccc(-c2nc(-c3cccc(C)c3)nc(N3CCN(C)CC3)c2C#N)cc1	0.9	-3.1	-0.5	85.9*	7.3	4.2
CN(c1ccccc1)S(=O)(=O)c1cccc(NC(=O)CC(C)(C)C)c1	0.9	-2.5	0.2	96.5*	6.9	7.4
O=C1C(=O)N(CC2CCCO2)C(c2ccco2)/C1=C(/O)c1ccc(F)cc1 (stereo not drawn)	0.8	11.4	-0.1	-1.0	17.5	7.4
CCOC(=O)NNc1ccccc1	/	12.8	/	/	/	/
CC(C)(C)C1CCC(C(=O)OCC(=O)c2ccc[nH]2)CC1 (stereo not drawn)	0.8	10.6	0.0	56.9*	19.5	7.2
COc1ccc(S(=O)(=O)Nc2ccccc2OC)cc1NC(=O)Cc1cccs1	0.8	3.8	-0.2	100.3*	15.2	11.9
Cc1ccc2nc(N3CCN(C)CC3)c(C=O)c(=O)n2c1	/	1.5	/	/	/	/
Cc1c(NC(=O)c2c(N)sc3c2CCCC3)c(=O)n(-c2ccccc2)n1C	1	24.2	-0.6	-6.2	1.5	1.8
